{"source": "ChEMBL document CHEMBL1144579", "about": "“Synthesis and antiparasitic evaluation of bis-2,5-[4-guanidinophenyl]thiophenes” (Eur J Med Chem, 2007)", "key": {"L6": {"system": "L6", "assay": "Cytotoxicity against rat L6 cells by alamar blue assay", "format": "cell-based"}, "Trypanosoma cruzi": {"system": "Trypanosoma cruzi", "assay": "Antiparasitic activity against Trypanosoma cruzi Tulahuen LacZ C4", "format": "functional, organism-based"}, "Mus musculus [1]": {"system": "Mus musculus", "assay": "Survival of Trypanosoma brucei rhodesiense STIB900 infected mouse at 20 mg/kg, ip administered for 4 days", "format": "functional", "conditions": "route intraperitoneal"}, "Leishmania donovani": {"system": "Leishmania donovani", "assay": "Antiparasitic activity against Leishmania donovani", "format": "functional, organism-based"}, "[2]": {"system": "Trypanosoma brucei rhodesiense", "assay": "Antitrypanosomal activity in Trypanosoma brucei rhodesiense STIB900 infected mouse at 20 mg/kg, ip administered for 4 days", "format": "functional, organism-based", "design": "dose 20 mg/kg"}, "[3]": {"system": "Trypanosoma brucei rhodesiense", "assay": "Antiparasitic activity against Trypanosoma brucei rhodesiense STIB900", "format": "functional, organism-based", "summary_of_the_method": "(§1)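 In vitro IC50s against T. b. rhodesiense STIB900 and P. falciparum K1 are means of at least two independent experiments. The IC50 values averaged for each compound were within a factor of two of each other.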"}, "Plasmodium falciparum": {"system": "Plasmodium falciparum", "assay": "Antiparasitic activity against Plasmodium falciparum K1", "format": "functional, organism-based", "summary_of_the_method": "as §1"}, "Mus musculus [4]": {"system": "Mus musculus", "assay": "Survival of Trypanosoma brucei rhodesiense STIB900 infected mouse at 5 mg/kg, ip administered for 4 days", "format": "functional", "conditions": "route intraperitoneal"}}, "note": "Calls of active or inactive are those of the source. No cut-off for these calls is given here.", "data": [{"smiles": "CCN(CC)CCCC(C)Nc1ccnc2cc(Cl)ccc12", "note": "(centres undefined) [CHLOROQUINE]", "values": [{"measurement": "IC50", "setting": "L6", "value": 188000, "unit": "nM"}]}, {"smiles": "N=C(N)Nc1ccc(-c2ccc(-c3ccc(NC(=N)N)cc3)s2)cc1", "values": [{"measurement": "IC50", "setting": "Trypanosoma cruzi", "value": 154000, "unit": "nM"}, {"measurement": "IC50", "setting": "L6", "value": 100000, "unit": "nM"}, {"measurement": "Survival", "setting": "Mus musculus [1]", "value": 43, "unit": "days"}, {"measurement": "IC50", "setting": "Leishmania donovani", "value": 6700, "unit": "nM"}, {"measurement": "Activity", "setting": "[2]", "value": "inactive"}, {"measurement": "IC50", "setting": "[3]", "value": 28, "unit": "nM"}, {"measurement": "IC50", "setting": "Plasmodium falciparum", "value": 3.6, "unit": "nM"}]}, {"smiles": "N=C(N)c1ccc(OCCCCCOc2ccc(C(=N)N)cc2)cc1", "note": "[PENTAMIDINE]", "values": [{"measurement": "IC50", "setting": "Trypanosoma cruzi", "value": 5350, "unit": "nM"}, {"measurement": "Survival", "setting": "Mus musculus [1]", "value": 40.8, "unit": "days"}, {"measurement": "IC50", "setting": "Leishmania donovani", "value": 1900, "unit": "nM"}, {"measurement": "Activity", "setting": "[2]", "value": "inactive"}]}, {"smiles": "N=C(Nc1ccc(-c2ccc(-c3ccc(NC(=N)NC4CCCCC4)cc3)s2)cc1)NC1CCCCC1", "values": [{"measurement": "IC50", "setting": "Trypanosoma cruzi", "value": 1700, "unit": "nM"}, {"measurement": "IC50", "setting": "L6", "value": 4300, "unit": "nM"}, {"measurement": "IC50", "setting": "Leishmania donovani", "value": 2500, "unit": "nM"}, {"measurement": "IC50", "setting": "[3]", "value": 354, "unit": "nM"}, {"measurement": "IC50", "setting": "Plasmodium falciparum", "value": 160, "unit": "nM"}]}, {"smiles": "CNC(=N)Nc1ccc(-c2ccc(-c3ccc(NC(=N)NC)cc3)s2)cc1", "values": [{"measurement": "IC50", "setting": "Trypanosoma cruzi", "value": 30500, "unit": "nM"}, {"measurement": "IC50", "setting": "L6", "value": 54300, "unit": "nM"}, {"measurement": "Survival", "setting": "Mus musculus [1]", "value": ">40.25", "unit": "days"}, {"measurement": "IC50", "setting": "Leishmania donovani", "value": 6200, "unit": "nM"}, {"measurement": "IC50", "setting": "[3]", "value": 6.2, "unit": "nM"}, {"measurement": "IC50", "setting": "Plasmodium falciparum", "value": 23, "unit": "nM"}]}, {"smiles": "Cc1ccc(NC(=N)Nc2ccc(-c3ccc(-c4ccc(NC(=N)Nc5ccc(C)cc5)cc4)s3)cc2)cc1", "values": [{"measurement": "IC50", "setting": "Trypanosoma cruzi", "value": 3700, "unit": "nM"}, {"measurement": "IC50", "setting": "L6", "value": 1100, "unit": "nM"}, {"measurement": "IC50", "setting": "Leishmania donovani", "value": 16000, "unit": "nM"}, {"measurement": "IC50", "setting": "[3]", "value": 573, "unit": "nM"}, {"measurement": "IC50", "setting": "Plasmodium falciparum", "value": 42.7, "unit": "nM"}]}, {"smiles": "N=C(Nc1ccc(-c2ccc(-c3ccc(NC(=N)NC4CCCC4)cc3)s2)cc1)NC1CCCC1", "values": [{"measurement": "IC50", "setting": "Trypanosoma cruzi", "value": 8400, "unit": "nM"}, {"measurement": "IC50", "setting": "L6", "value": 15900, "unit": "nM"}, {"measurement": "Survival", "setting": "Mus musculus [1]", "value": ">39.5", "unit": "days"}, {"measurement": "IC50", "setting": "Leishmania donovani", "value": 1500, "unit": "nM"}, {"measurement": "IC50", "setting": "[3]", "value": 306, "unit": "nM"}, {"measurement": "IC50", "setting": "Plasmodium falciparum", "value": 134, "unit": "nM"}]}, {"smiles": "CC(C)NC(=N)Nc1ccc(-c2ccc(-c3ccc(NC(=N)NC(C)C)cc3)s2)cc1", "values": [{"measurement": "IC50", "setting": "Trypanosoma cruzi", "value": 28200, "unit": "nM"}, {"measurement": "IC50", "setting": "L6", "value": 69400, "unit": "nM"}, {"measurement": "IC50", "setting": "Leishmania donovani", "value": 11000, "unit": "nM"}, {"measurement": "Survival", "setting": "Mus musculus [4]", "value": ">34", "unit": "days"}, {"measurement": "IC50", "setting": "[3]", "value": 116, "unit": "nM"}, {"measurement": "IC50", "setting": "Plasmodium falciparum", "value": 107, "unit": "nM"}]}, {"smiles": "N=C(N)c1ccc(-c2ccc(-c3ccc(C(=N)N)cc3)o2)cc1", "note": "[FURAMIDINE]", "values": [{"measurement": "IC50", "setting": "Trypanosoma cruzi", "value": 23300, "unit": "nM"}, {"measurement": "Survival", "setting": "Mus musculus [1]", "value": ">52.5", "unit": "days"}, {"measurement": "IC50", "setting": "Leishmania donovani", "value": 2800, "unit": "nM"}, {"measurement": "Activity", "setting": "[2]", "value": "inactive"}]}, {"smiles": "N=C(Nc1ccccc1)Nc1ccc(-c2ccc(-c3ccc(NC(=N)Nc4ccccc4)cc3)s2)cc1", "values": [{"measurement": "IC50", "setting": "Trypanosoma cruzi", "value": 9900, "unit": "nM"}, {"measurement": "IC50", "setting": "L6", "value": 2500, "unit": "nM"}, {"measurement": "IC50", "setting": "Leishmania donovani", "value": 35000, "unit": "nM"}, {"measurement": "IC50", "setting": "[3]", "value": 1900, "unit": "nM"}, {"measurement": "IC50", "setting": "Plasmodium falciparum", "value": 154, "unit": "nM"}]}]}
